Only some compounds are listed: those with a hit (about 2.9% of all), similar ones and a draw of the others.
APOBEC3A inh – blocks human APOBEC3A ssDNA deamination; inhibition, % at 20 µM; recombinant A3A, FAM/TAMRA ssDNA deamination fluorescence; AID 493011; actives 0.41% (n = 330,000);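 active = at least 40% inhibition at 20 µM here, with at most 30% in a related deaminase screen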
Target sequence (P31941 whole entry, looked up): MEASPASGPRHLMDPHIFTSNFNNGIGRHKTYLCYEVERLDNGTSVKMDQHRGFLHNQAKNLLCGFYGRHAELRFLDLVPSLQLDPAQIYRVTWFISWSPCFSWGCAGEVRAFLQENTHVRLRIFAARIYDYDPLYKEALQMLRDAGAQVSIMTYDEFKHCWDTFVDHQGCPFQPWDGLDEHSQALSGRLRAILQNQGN
PRMT1 FP inh – blocks human protein arginine methyltransferase 1 | inhibition, % at 2.79 µM | actives 1.3% (n = 370,000) | Q99873 | recombinant PRMT1, activity-based probe fluorescence polarization;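 active = inhibition above about 21% made by adding two undisclosed values, limit read from the data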
HCV NS3 hel inh – blocks Hepatitis C virus NS3 helicase unwinding | inhibition, % at 10.9 µM | actives 0.56% (n = 290,000) | NS3 helicase DNA unwinding, Cy5 molecular beacon fluorescence | AID 1800;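 active = inhibition above the mean of all tested compounds plus 3 SD, set per campaign, cut at about 35% in these data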
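Test system: hepatitis C virus NS3 helicase domain fragment enzyme. Also added: annealed dual-labelled DNA beacon duplex, ATP-started. Timing: 60 min unwinding reaction at 25 °C after ATP addition. Technique: Cy5 fluorescence. Measure: % inhibition of unwinding.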
ABHD5 PLIN5 PPI – blocks binding of human ABHD5 to perilipin-5; Q00G26+Q8WTS1; Split G. princeps luciferase complementation, luminescence, 4 h; actives 0.78% (n = 360,000); inhibition, % at 4 µM;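 active = inhibition above the mean inhibition across every tested compound plus 3 SD, cut at about 22% in these data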
core dimer inh – blocks dimerization of HCV core protein; TR-FRET GST/Flag-core106 dimerization, 1536-well; inhibition, % at 5 µM; actives 0.33% (n = 300,000);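 active = inhibition above the mean of all tested compounds plus 3 SD, set per screening campaign, cut at about 45% in these data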
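System – GST-tagged and Flag-tagged HCV core protein residues 1-106 · Repeats – one well for each compound · Technique – TR-FRET 671 and 617 nm emission · Doses – one concentration, 5 µM, in 0.5% DMSO · Times – 4 h, 22.5 °C incubation · Also added – Eu donor and XL665 acceptor anti-tag antibodies · Measure – percent inhibition of core106 dimerization signal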
APOBEC3G inh – APOBEC3G (human) deaminase inhibition; actives 0.28% (n = 330,000); recombinant A3G, ssDNA deamination FAM/TAMRA fluorescence; inhibition, % at 20 µM; Q9HC16;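 active = inhibition of at least 40% at 20 µM, with no more than 30% in the related APOBEC3A deaminase screen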
Target sequence (Q9HC16 whole entry, looked up): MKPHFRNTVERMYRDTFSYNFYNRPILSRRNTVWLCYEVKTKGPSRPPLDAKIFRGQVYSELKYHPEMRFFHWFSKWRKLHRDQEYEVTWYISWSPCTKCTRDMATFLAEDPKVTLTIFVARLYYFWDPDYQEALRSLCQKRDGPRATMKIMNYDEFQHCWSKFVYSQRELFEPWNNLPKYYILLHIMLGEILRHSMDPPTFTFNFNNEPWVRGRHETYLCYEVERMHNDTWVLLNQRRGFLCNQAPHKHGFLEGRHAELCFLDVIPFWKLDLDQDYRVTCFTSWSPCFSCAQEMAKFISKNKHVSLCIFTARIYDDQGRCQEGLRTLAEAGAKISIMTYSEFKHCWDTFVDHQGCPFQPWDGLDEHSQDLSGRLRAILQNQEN
NS3 helicase cf – HCV NS3 helicase inhibition, confirmation assay; shares compounds with HCV NS3 hel inh; NS3 helicase DNA unwinding, Cy5 molecular beacon fluorescence; inhibition, % at 10.9 µM; actives 31% (n = 1,600); AID 1943;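 active = inhibition above the mean of all tested compounds plus 3 SD, cutoff set per campaign, cut at about 36% in these data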
FID counter trip – intercalator displacement, NS3 helicase counter-screen. shares compounds with HCV NS3 hel inh. DNA fluorescent intercalator displacement, fluorescence. inhibition, % at 7.9 µM. actives 4% (n = 1,600). AID 1945; in the data active = inhibition above about 37%;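 note: higher means more displacement of ethidium bromide from the DNA hairpin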
Of the large screens only hits and unclear results are named; the others gave an inactive call (follow-up assays come after a bar, where shown).

O=C(O)c1cc(-c2ccco2)nn1-c1cccc(Cl)c1	HCV NS3 hel inh 48 | NS3 helicase cf inactive | FID counter trip inactive
CCCCc1cc(=O)oc2cc(OCC(=O)N[C@@H](Cc3ccccc3)C(=O)O)ccc12	HCV NS3 hel inh 50 | NS3 helicase cf inactive | FID counter trip inactive
OCc1cc(Br)ccc1OCc1nc2ccccc2s1	HCV NS3 hel inh 38 (no result: PRMT1 FP inh) | NS3 helicase cf inactive | FID counter trip inactive
Cc1cc2oc(=O)cc(CN3CCCCC3C)c2cc1C (stereo not drawn)	HCV NS3 hel inh 36 | NS3 helicase cf inactive | FID counter trip inactive
O=c1nc(/C=C/c2cccn2-c2ccc([N+](=O)[O-])cc2)cc(C(F)(F)F)[nH]1	HCV NS3 hel inh 64, core dimer inh 61 | NS3 helicase cf inactive | FID counter trip inactive
Cc1ccc(S(=O)(=O)NC(=O)c2cc(C)n(-c3ccc(N(C)C)cc3)c2C)cc1	HCV NS3 hel inh 42 | NS3 helicase cf inactive | FID counter trip inactive
Cc1cc(C)nc(NN=CC2=C(N3CCOCC3)/C(=C/c3ccc(Cl)cc3)CC2)n1	none (no result: APOBEC3A inh, HCV NS3 hel inh, core dimer inh, APOBEC3G inh)
C[C@H]1[C@@H](Cc2cc(Cl)cc(Cl)c2)N(c2ccccc2)c2ccccc2CN1Cc1ccccc1	none (no result: APOBEC3A inh, HCV NS3 hel inh, core dimer inh, APOBEC3G inh)
Nc1cc(S(=O)(=O)Nc2ccccc2Cl)ccc1N1CCCC1	none
Cc1cc(OCc2nn[nH]n2)c2c(C)c(Cc3ccccc3)c(=O)oc2c1	HCV NS3 hel inh 69 | NS3 helicase cf 62 | FID counter trip inactive
CCOC(=O)C1=NN(C(=O)c2ccc(OC)cc2)C(O)(c2ccc(Cl)cc2)C1 (stereo not drawn)	none
COc1cc(NS(=O)(=O)c2ccc(NC(=S)NC(=O)c3ccc(F)cc3)cc2)nc(OC)n1	HCV NS3 hel inh 40 | NS3 helicase cf inactive | FID counter trip inactive
CCc1nc2ccc(C(=O)NCCCn3ccnc3)cn2c1N(CC)C(=O)NCCc1ccccc1	none (no result: APOBEC3A inh, HCV NS3 hel inh, core dimer inh, APOBEC3G inh)
OC(c1ccccc1)c1ncc(-c2cccc(F)c2)[nH]1 (stereo not drawn)	none (no result: APOBEC3A inh, HCV NS3 hel inh, core dimer inh, APOBEC3G inh)
O=C(Cc1ccccc1)N1CCN(C(=O)c2ccco2)CC1	none
N=C1/C(=C\c2coc3ccccc3c2=O)C(=O)N=C2SC(c3ccncc3)=NN12	none
CCn1c(CNC(=O)c2cccc(C)c2)nnc1SCC(=O)NC1CCCCC1C (stereo not drawn)	HCV NS3 hel inh 65 | NS3 helicase cf inactive | FID counter trip inactive
CCCN(CC(=O)NC(=O)NCc1ccccc1)CC(=O)Nc1ccc(F)c(F)c1F	none (no result: APOBEC3A inh, HCV NS3 hel inh, core dimer inh, APOBEC3G inh)
Cc1ccc(C)c(NC(=O)CN(C)C(=O)c2cc3ccccc3oc2=O)c1	none (no result: HCV NS3 hel inh, core dimer inh)
CCOC(=O)/C=C/c1ccc2c(c1)S(=O)(=O)N(Cc1ccc(OC)cc1)[C@H]2CC(=O)OCC	none (no result: HCV NS3 hel inh)
COc1cc(/C=C2\SC(=O)N(CC(=O)Nc3ccc(C)cc3)C2=O)cc(Cl)c1OCC(=O)O	HCV NS3 hel inh 43 | NS3 helicase cf 62 | FID counter trip inactive
CC(=O)OCC1OC(n2cc(F)c(=O)[nH]c2=O)C(OC(C)=O)C1OC(C)=O (stereo not drawn)	none (no result: HCV NS3 hel inh)
Cc1cc(-c2csc(NC(=O)c3cc4ccccc4o3)n2)c(C)n1C	HCV NS3 hel inh 50, core dimer inh 74 | NS3 helicase cf inactive | FID counter trip inactive
CCCCCCC12C(=Cc3cc(C)ccc31)c1ccccc1C(CC(=O)NCc1ccccc1)N2C(=O)OC (stereo not drawn)	none (no result: APOBEC3A inh, HCV NS3 hel inh, ABHD5 PLIN5 PPI, core dimer inh, APOBEC3G inh)
Cc1ccc(-n2nc(C)c3c2OC(N)=C(C#N)C3c2ccoc2)cc1 (stereo not drawn)	HCV NS3 hel inh 45 | NS3 helicase cf inactive | FID counter trip inactive
CCCCc1c(-c2ccccc2OC)ncn1Cc1ccc(C)cc1	none (no result: APOBEC3A inh, HCV NS3 hel inh, ABHD5 PLIN5 PPI, core dimer inh, APOBEC3G inh)
CC(=O)Nc1ccc(NC(=O)C(C)OC(=O)c2cccc(S(=O)(=O)N3CCCCCC3)c2)cc1 (stereo not drawn)	none (no result: HCV NS3 hel inh)
CCOC(=O)C1=CCN(S(C)(=O)=O)C1c1ccc(C)cc1 (stereo not drawn)	none (no result: APOBEC3A inh, HCV NS3 hel inh, core dimer inh, APOBEC3G inh)
Cc1c(C)c2cc(Cl)c(OCC(=O)NCCCn3ccnc3)cc2oc1=O	none
CCOc1ccc(-n2c(C)cc(/C=C3/C(=N)N4C(=NC3=O)SN=C4S(C)(=O)=O)c2C)cc1	HCV NS3 hel inh 38 | NS3 helicase cf 84 | FID counter trip inactive
COc1ccccc1OCC(=O)Nc1oc(-c2ccccc2)c(-c2ccccc2)c1C#N	none
CCOC(=O)CC(=O)CSc1nc2c(c(-c3cccs3)c1C#N)CCC2	HCV NS3 hel inh 41 | NS3 helicase cf inactive | FID counter trip inactive
COc1ccc(-c2csc(NC(=O)c3ccccc3Br)c2C(=O)O)cc1	HCV NS3 hel inh 41 | NS3 helicase cf 59 | FID counter trip inactive
CCOC(=O)c1cc2c(C)n(-c3ccc(OCC)cc3)c(C)c2ccc1=O	HCV NS3 hel inh 55 | NS3 helicase cf inactive | FID counter trip inactive
S=c1[nH]c2cnccc2n1Cc1ccccc1	none
COc1ccc(Nc2nccc(-c3ccc(C#N)cc3)n2)cc1	HCV NS3 hel inh 37 | NS3 helicase cf inactive | FID counter trip inactive
Cc1cc(N2C(=O)C(=O)/C(=C(/O)c3ccc(F)cc3)C2c2ccc(Cl)cc2)no1 (stereo not drawn)	HCV NS3 hel inh 43 | NS3 helicase cf 68 | FID counter trip inactive
O=C1CC(NS(=O)(=O)c2cccnc2)CN1c1ccc(Cl)cc1 (stereo not drawn)	none (no result: HCV NS3 hel inh)
Cc1ccc(-c2csc3ncnc(NS(=O)(=O)c4ccc(Cl)cc4)c23)cc1	HCV NS3 hel inh 50 | NS3 helicase cf 44 | FID counter trip inactive
CC1CCC2C(=O)N(c3cccc(OS(=O)(=O)c4ccccc4)c3)C(=O)C2C1 (stereo not drawn)	none
NC1=NC(=O)/C(=C/c2ccc(Br)cc2)S1	none
CCCNC(=O)COC(=O)c1ccc(S(=O)(=O)N2CCCC2)cc1	HCV NS3 hel inh 50 | NS3 helicase cf inactive | FID counter trip inactive
Cc1cc2cc(NC(=O)c3ccco3)ccc2[nH]1	none
CCOC(=O)c1c(NC(=O)C2C3C=CC(C3)C2C(=O)O)sc2c1CCC(CC)C2 (stereo not drawn)	HCV NS3 hel inh 39 | NS3 helicase cf 84 | FID counter trip inactive

Screens deposited in PubChem BioAssay by several laboratories.
